Sampled rows, rich in hits. Any-hit rate of the full collection: about 2.1%.
m5-HT2A agonist: mouse Htr2a agonists via beta-arrestin recruitment, primary screen, cell-based, luminescence; AID 624169, 2012; 5-hydroxytryptamine receptor 2A (Mus musculus), P35363; activation, % at 7.6 µM; CHO-K1 mHTR2A beta-arrestin complementation; percent of 30 µM serotonin response; actives 0.66% (n = 360,000);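 active = activation above a run cutoff, the mean activation of all tested compounds plus 3 SD, cut at about 14% in these data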
EBI2 block: EBI2 receptor antagonists, beta-arrestin recruitment, primary screen, cell-based, luminescence, 7a,25-OHC stimulation, uHTS | actives 0.81% (n = 360,000) | inhibition, % at 5 µM | 7a,25-OHC stimulated | G-protein coupled receptor 183 (Homo sapiens), P32249; in the data active = inhibition above about 38%;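 also: enzyme fragment complementation signal reports receptor beta-arrestin coupling in cells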
APJ agonist: agonists of human apelin receptor APJ, primary screen, CHO-K1 cells, PathHunter beta-arrestin, luminescence. P35414. 0% DMSO wells, 100% apelin. activation, % at 20 µM. actives 0.11% (n = 330,000). AID 2520, 2010;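 active = activation more than six SD over the plate average, tested at 20 µM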
Target sequence (P35414 whole entry, looked up): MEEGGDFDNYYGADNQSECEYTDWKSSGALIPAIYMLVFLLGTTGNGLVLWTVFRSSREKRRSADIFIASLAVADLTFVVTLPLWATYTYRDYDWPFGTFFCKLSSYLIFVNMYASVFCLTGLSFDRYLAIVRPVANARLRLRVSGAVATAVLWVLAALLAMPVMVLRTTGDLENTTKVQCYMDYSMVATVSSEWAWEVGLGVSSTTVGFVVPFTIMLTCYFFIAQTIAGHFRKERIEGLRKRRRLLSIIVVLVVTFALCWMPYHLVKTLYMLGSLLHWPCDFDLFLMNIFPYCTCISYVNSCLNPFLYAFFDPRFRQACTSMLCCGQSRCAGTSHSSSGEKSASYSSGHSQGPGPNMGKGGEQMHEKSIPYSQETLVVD
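Test system: CHO-K1 APJ beta-arrestin complementation cell line. Amount: cell density 1000 per well. Controls: DMSO negative, 10 nM Apelin-13 positive. Signal: luminescent beta-gal fragment complementation, chemiluminescent substrate. Read-out basis: agonist-driven arrestin binding to APJ. Timing: compound stimulation 90 min at 25 °C, detection 60 min.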
APJ antag: antagonists of human apelin receptor APJ, primary screen, CHO-K1 cells, beta-arrestin complementation, luminescence | P35414 | inhibition, % at 20 µM | actives 0.32% (n = 330,000) | AID 2521, 2010;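 active = inhibition above about 40% at 20 µM, limit read from the data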;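 also: cells challenged with 10 nM apelin-13 agonist together with compound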
CCR6 antagonist: CCR6 receptor antagonists, primary screen, cell-based, CHO-K1, luminescence, beta-arrestin, uHTS. AID 493098, 2011. CHO-K1 CCR6 PathHunter beta-arrestin, CCL20-stimulated. actives 0.49% (n = 340,000). inhibition, % at 20 µM;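 active = compounds whose inhibition of the agonist-driven luminescence signal at 20 µM reaches about 50%, limit read from the data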;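 also: cells stimulated with CCL20 at 14 nM final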
CXCR6 inh: CXCR6 receptor inhibitors, primary screen, cell-based, beta-arrestin, luminescence, CHO-K1 PathHunter, 1536-well; inhibition, % at 20 µM; C-X-C chemokine receptor type 6 (Homo sapiens), O00574; actives 0.36% (n = 360,000); in the data active = inhibition above about 34%, passing the limit was not always enough;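 also: antagonist mode with CXCL16 agonist at 10 nM final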
EBI2 conf: EBI2 antagonist hit retest, beta-arrestin, confirmation, cell-based, single concentration, luminescence, 7a,25-OHC stimulation; shares compounds with EBI2 block; 7a,25-OHC antagonism; actives 29% (n = 2,400); inhibition, % at 5 µM;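 active = inhibition of at least 50%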
EBI2 agonist: EBI2 agonist activity of antagonist hits, confirmation, counter-screen for EBI2 antagonist project, cell-based, single concentration, agonist mode, luminescence; shares compounds with EBI2 block; EBI2-expressing cells, 60 min; 0% vehicle, 100% 7α,25-dihydroxycholesterol control; activation, % at 5 µM; 2,400 tested, under 10 active;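 active = activation of at least 50%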
bGal counter: E. coli beta-galactosidase enzyme inhibition, confirmation, counter-screen for EBI2 antagonist project, biochemical, luminescence, single concentration | shares compounds with EBI2 block | AID 652176, 2013 | purified beta-galactosidase, luminescent Galacton Star, 15 min | actives 1% (n = 2,400) | inhibition, % at 5 µM;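 active = replicate-average signal at least 3 plate SD below neutral wells, shown as high inhibition, flagging enzyme-inhibiting false positives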;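 also: higher means stronger loss of beta-gal luminescence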
Hits are given with their value; – = inactive; · = no result shown.

SMILES | m5-HT2A agonist | EBI2 block | APJ agonist | APJ antag | CCR6 antagonist | CXCR6 inh | EBI2 conf | EBI2 agonist | bGal counter
CCOC(=O)C(C)C1(O)c2ccccc2-c2ncccc21 (stereo unspecified) | – | – | – | – | – | – | · | · | ·
Cc1ccc(NC(=O)c2ccccc2OCC(=O)Nc2ccccc2F)cc1S(=O)(=O)N(C)C | – | – | – | – | – | – | · | · | ·
CCCc1nn(-c2ccccc2)c2c1C(c1cccs1)C(C#N)=C(N)O2 (stereo unspecified) | – | 53 | – | – | – | – | 60 | – | –
O=C(NC(c1ccccc1)c1ccc2ccccc2n1)C1CCN(Cc2cccc(C(F)(F)F)c2)CC1 (stereo unspecified) | – | – | · | · | · | – | · | · | ·
COc1cc(/C=C2\CCC(C)C3=C(c4cc(OC)c(OC)c(OC)c4)C(C#N)=C(N)OC32)cc(OC)c1OC (stereo unspecified) | – | 45 | · | · | – | – | – | – | –
Cn1cccc1Cc1nnc(SCC(=O)N2CCc3ccccc32)n1CCc1ccccc1 | – | 68 | – | – | – | – | – | – | –
CCCC(=O)c1ccc(O)cc1O | – | – | – | – | · | – | · | · | ·
CCOC(=O)[C@]12CCCC=C1N(CCc1ccc(OC)c(OC)c1)C(=O)[C@H](CC(=O)N1CCSCC1)C2 | – | – | · | · | · | · | · | · | ·
COc1ccc(S(=O)(=O)N2CCCCCC2)cc1C(=O)N1CCN(C(C)=O)CC1 | – | – | · | · | · | – | · | · | ·
O=C(Nc1ccc2c(c1)OCCO2)C(CCc1ccccc1)N1CCN(C/C=C/c2ccccc2)CC1 (stereo unspecified) | – | 43.7 | · | · | · | – | – | – | –
O=C1C=C(c2ccc3c(c2)oc2ccccc23)C[C@@H](c2ccc(Cl)cc2)C1 | – | 62 | – | – | – | – | – | – | –
COC(=O)[C@H](Cc1ccccc1)NC(=O)C1CCN(C(=O)[C@H](C)NS(=O)(=O)c2ccc(C)cc2)CC1 | – | – | – | – | – | – | · | · | ·
O=C(CN1CCN(S(=O)(=O)c2cccc(Br)c2)CC1)NCCc1cccs1 | – | 38.8 | – | – | – | – | – | – | –
Cc1nc2cc(-c3ccc(Cl)cc3)nn2c(C)c1CCC(=O)NCc1ccco1 | – | 49.7 | – | – | – | – | – | – | –
COc1ccc(-c2noc(CN(C)Cc3ccccc3)n2)c(OC)c1OC | – | – | – | – | – | – | · | · | ·
Cc1cc(C)c(C#N)c(SCC(O)COc2ccc(Br)cc2)n1 (stereo unspecified) | – | 65 | – | – | – | – | – | – | –
CCOc1ccc(NC(=S)Nc2ccc(C)c([N+](=O)[O-])c2)cc1 | – | 64.8 | – | – | – | – | 65.8 | – | –
O=C(c1cccc(F)c1)N1CCN(C(=O)c2cc(-c3ccc(Cl)cc3Cl)on2)CC1 | – | 44 | – | – | – | – | – | – | –
CCOC(=O)c1ccc(Nc2cc(C)nc(-c3ccccc3)n2)cc1 | – | 57 | – | – | – | – | – | – | –
Cc1cccc(NS(=O)(=O)c2ccc(C)c(C(=O)NCCCN3CCOCC3)c2)c1 | – | – | – | – | – | – | · | · | ·
COc1cc(C(=O)Nc2ccc(C(F)(F)F)cc2)ccc1OCC(=O)N1CCOCC1 | – | – | – | – | – | – | · | · | ·
CC(C)=CCN1CCN(Cc2cn(C(C)C)c3ccccc23)CC1CCO (stereo unspecified) | – | – | – | – | – | – | · | · | ·
O=C(OC1CCOC1=O)c1ccc(NS(=O)(=O)c2cccs2)cc1 (stereo unspecified) | – | – | – | – | – | – | · | · | ·
COC1CCCN(Cc2c(C(=O)N3CCN(C4CCCCC4)CC3)nc3ccccn23)C1 (stereo unspecified) | – | – | – | – | – | – | · | · | ·
Cc1ccc(OCC(=O)N2CCN(c3nnc(-c4ccc(C)cc4)c4ccccc34)CC2)cc1 | – | 87 | – | – | – | – | 84 | – | –
SMILES | m5-HT2A agonist | EBI2 block | APJ agonist | APJ antag | CCR6 antagonist | CXCR6 inh | EBI2 conf | EBI2 agonist | bGal counter
CCOC(=O)c1cnc(SCC(=O)Nc2cc(C(F)(F)F)ccc2N2CCOCC2)nc1N | – | 85 | – | – | – | – | 86 | – | –
CC(=O)N(CCC1(c2ccc(C)cc2)CCOC(C(C)C)C1)Cc1ccco1 (stereo unspecified) | – | – | – | – | – | – | · | · | ·
O=C(CSc1nnc2ccc(-c3cccnc3)nn12)Nc1ccccc1F | – | – | – | – | – | – | · | · | ·
COc1cc(/C=C(\C#N)c2nc3ccc(C)cc3[nH]2)c([N+](=O)[O-])cc1OC | – | – | – | – | – | – | · | · | ·
COc1ccc(C(=O)Cn2c(C(=O)/C=C/c3ccccc3)nc3ccccc32)cc1 | – | 53 | – | – | – | – | – | – | –
CCCc1ccc(-c2csc(NC(=O)C3=COCCO3)n2)cc1 | – | – | – | – | – | – | · | · | ·
COc1ccc2cc(C(=O)N3CCN(c4ccccc4OC)CC3)[nH]c2c1 | – | 74 | – | – | – | – | – | – | –
O=C(CSc1ccc2nnc(-c3ccccn3)n2n1)Nc1ccccc1 | – | 55 | – | – | – | – | – | – | –
Cc1ccc(-c2[nH]n3c(=O)c4c(nc3c2C)CCCC4)cc1 | – | – | – | – | – | – | · | · | ·
COc1cccc(/C=C2\SC(=S)N(C(Cc3ccccc3)C(=O)O)C2=O)c1 (stereo unspecified) | – | – | – | – | – | – | · | · | ·
CCC1CSC(Nc2ccc(C(=O)/C=C/c3ccc(Br)cc3)cc2)=N1 (stereo unspecified) | – | 61 | – | – | – | – | 55 | – | –
COc1ccc(CNC(=O)C2CCN(S(=O)(=O)c3ccc4c(c3)N(C(C)=O)CCO4)CC2)cc1 | – | 73 | – | – | – | – | – | – | –
CC(=O)Nc1cc(-c2ccc(C(=O)N3CCOCC3)cc2)cn2c(-c3ccc(C(C)=O)cc3)cnc12 | – | – | · | · | · | – | · | · | ·
O=C1N=C(N2CCCCC2)S/C1=C\c1ccc(Br)cc1 | – | 86.7 | – | – | – | – | 58.0 | – | –
O=[N+]([O-])c1ccc(NN=Cc2cc(Br)ccc2O)nc1 | – | 58.9 | · | · | 66.7 | – | – | – | –

Screening results deposited in PubChem by several laboratories.
